Test results: ChEMBL document CHEMBL2057135, “Synthesis, antitubercular and antimicrobial evaluation of 3-(4-chlorophenyl)-4-substituted pyrazole derivatives” (2012)
≈ marks a conversion by molar mass, not a printed value.

Experiments:
Assay type in all cases: functional
Pichia kudriavzevii = assay: Antifungal activity against Candida krusei KCCM 11655 after 1 day; conditions: KCCM 11655, 24 h
Aspergillus niger = assay: Antifungal activity against Aspergillus niger KCTC 1231 after 2 days; conditions: KCTC 1231, 48 h
Aspergillus flavus = assay: Antifungal activity against Aspergillus flavus KCCM 11899 after 2 days; conditions: KCCM 11899, 48 h
Cryptococcus neoformans = assay: Antifungal activity against Cryptococcus neoformans KCCM 50564 after 1 day; conditions: KCCM 50564, 24 h
Staphylococcus aureus = assay: Antibacterial activity against Staphylococcus aureus ATCC 29213
[1] = test system: Mycobacterium tuberculosis; assay: Antitubercular activity against Mycobacterium tuberculosis H37Rv ATCC 27294 after 7 days by BACTEC method; conditions: H37Rv ATCC 27294, 168 h
Summary of the method: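 Screened in vitro against M. tuberculosis H37Rv in a modified BACTEC 460 radiometric system. Test compound stocks were made at 1 mg/ml in DMSO and filter-sterilised through 0.22 µm PTFE filters. MIC was read, with rifampin as the reference agent.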

Escherichia coli = assay: Antibacterial activity against Escherichia coli ATCC 25922

Row | SMILES | MIC (Pichia kudriavzevii) [µg/mL] | MIC (Aspergillus niger) [µg/mL] | MIC (Aspergillus flavus) [µg/mL] | MIC (Cryptococcus neoformans) [µg/mL] | MIC (Staphylococcus aureus) [µg/mL] | MIC [1] [µg/mL] | MIC (Escherichia coli) [µg/mL]
1 | Nc1nc(=O)[nH]cc1F [FLUCYTOSINE] | 6.3 (≈ 48.8 µM) | 6.3 (≈ 48.8 µM) | 25 (≈ 194 µM) | 6.3 (≈ 48.8 µM) |  |  | 
2 | COc1ccc(C2SCC(=O)N2NC(=O)c2cc(-c3ccc(Cl)cc3)n[nH]2)cc1OC (racemic) | 12.5 (≈ 27.2 µM) | 6.3 (≈ 13.7 µM) | 12.5 (≈ 27.2 µM) | 50 (≈ 109 µM) | 0.06 (≈ 0.131 µM) | 1.2 (≈ 2.61 µM) | 0.2 (≈ 0.436 µM)
3 | O=C(N/N=C/c1ccccc1O)c1cc(-c2ccc(Cl)cc2)n[nH]1 | 50 (≈ 147 µM) | 100 (≈ 293 µM) | 6.3 (≈ 18.5 µM) | 25 (≈ 73.4 µM) | 0.4 (≈ 1.17 µM) | 1.1 (≈ 3.23 µM) | 0.015 (≈ 0.044 µM)
4 | O=C(NN1C(=O)CSC1c1ccc(Cl)cc1)c1cc(-c2ccc(Cl)cc2)n[nH]1 (racemic) | 25 (≈ 57.7 µM) | 12.5 (≈ 28.8 µM) | 6.3 (≈ 14.5 µM) | 12.5 (≈ 28.8 µM) | 0.048 (≈ 0.111 µM) | 1.15 (≈ 2.65 µM) | 0.022 (≈ 0.0508 µM)
5 | O=C(NN1C(=O)[C@H](Cl)[C@H]1c1ccccc1Cl)c1cc(-c2ccc(Cl)cc2)n[nH]1 (racemic) | 1.6 (≈ 3.67 µM) | 12.5 (≈ 28.7 µM) | 12.5 (≈ 28.7 µM) | 6.3 (≈ 14.5 µM) | 0.034 (≈ 0.078 µM) | 0.55 (≈ 1.26 µM) | 0.031 (≈ 0.0712 µM)
6 | O=C(NN1C(=O)[C@H](Cl)[C@H]1c1ccccc1)c1cc(-c2ccc(Cl)cc2)n[nH]1 (racemic) | 100 (≈ 249 µM) | 25 (≈ 62.3 µM) | 100 (≈ 249 µM) | 50 (≈ 125 µM) | 0.51 (≈ 1.27 µM) | 1.25 (≈ 3.12 µM) | 0.48 (≈ 1.2 µM)
7 | O=C(NN1C(=O)CSC1c1ccccc1[N+](=O)[O-])c1cc(-c2ccc(Cl)cc2)n[nH]1 (racemic) | 25 (≈ 56.3 µM) | 50 (≈ 113 µM) | 50 (≈ 113 µM) | 3.2 (≈ 7.21 µM) | 2 (≈ 4.51 µM) | 4 (≈ 9.01 µM) | 0.1 (≈ 0.225 µM)
8 | O=C(NN1C(=O)CSC1c1cccc([N+](=O)[O-])c1)c1cc(-c2ccc(Cl)cc2)n[nH]1 (racemic) | 50 (≈ 113 µM) | 25 (≈ 56.3 µM) | 100 (≈ 225 µM) | 100 (≈ 225 µM) | 8 (≈ 18 µM) | 2 (≈ 4.51 µM) | 0.6 (≈ 1.35 µM)
9 | O=C(N/N=C/c1ccccc1)c1cc(-c2ccc(Cl)cc2)n[nH]1 | 12.5 (≈ 38.5 µM) | 50 (≈ 154 µM) | 3.2 (≈ 9.85 µM) | 1.6 (≈ 4.93 µM) | 4 (≈ 12.3 µM) | > 5 | 1 (≈ 3.08 µM)
10 | COc1c(N2C[C@@H]3CCCN[C@@H]3C2)c(F)cc2c(=O)c(C(=O)O)cn(C3CC3)c12 [MOXIFLOXACIN] |  |  |  |  | 0.06 (≈ 0.149 µM) |  | 0.015 (≈ 0.0374 µM)
11 | O=C(O)c1cn(C2CC2)c2cc(N3CCNCC3)c(F)cc2c1=O [CIPROFLOXACIN] |  |  |  |  | 0.25 (≈ 0.754 µM) |  | 
12 | O=C(NN1C(=O)[C@H](Cl)[C@H]1c1ccccc1O)c1cc(-c2ccc(Cl)cc2)n[nH]1 (racemic) | 6.3 (≈ 15.1 µM) | 12.5 (≈ 30 µM) | 12.5 (≈ 30 µM) | 1.6 (≈ 3.83 µM) | 0.125 (≈ 0.3 µM) | 0.35 (≈ 0.839 µM) | 0.019 (≈ 0.0455 µM)
13 | O=C(NN1C(=O)[C@H](Cl)[C@H]1c1ccc(Cl)cc1)c1cc(-c2ccc(Cl)cc2)n[nH]1 (racemic) | 6.3 (≈ 14.5 µM) | 6.3 (≈ 14.5 µM) | 12.5 (≈ 28.7 µM) | 1.6 (≈ 3.67 µM) | 0.28 (≈ 0.643 µM) | 1 (≈ 2.3 µM) | 0.01 (≈ 0.023 µM)
14 | OC(Cn1cncn1)(Cn1cncn1)c1ccc(F)cc1F [FLUCONAZOLE] | 25 (≈ 81.6 µM) | 6.3 (≈ 20.6 µM) | 25 (≈ 81.6 µM) | 6.3 (≈ 20.6 µM) |  |  | 
15 | O=C(NN1C(=O)CSC1c1ccccc1)c1cc(-c2ccc(Cl)cc2)n[nH]1 (racemic) | 50 (≈ 125 µM) | 25 (≈ 62.7 µM) | 12.5 (≈ 31.3 µM) | 12.5 (≈ 31.3 µM) | 0.91 (≈ 2.28 µM) | 3.15 (≈ 7.9 µM) | 0.28 (≈ 0.702 µM)
16 | O=C(NN1C(=O)CSC1c1ccccc1Cl)c1cc(-c2ccc(Cl)cc2)n[nH]1 (racemic) | 12.5 (≈ 28.8 µM) | 25 (≈ 57.7 µM) | 50 (≈ 115 µM) | 1.6 (≈ 3.69 µM) | 0.02 (≈ 0.0462 µM) | 0.5 (≈ 1.15 µM) | 0.048 (≈ 0.111 µM)
17 | O=C(NN1C(=O)[C@H](Cl)[C@H]1c1ccccc1[N+](=O)[O-])c1cc(-c2ccc(Cl)cc2)n[nH]1 (racemic) | 12.5 (≈ 28 µM) | 100 (≈ 224 µM) | 50 (≈ 112 µM) | 50 (≈ 112 µM) | 6 (≈ 13.4 µM) | 1.9 (≈ 4.26 µM) | 0.5 (≈ 1.12 µM)
18 | CO[C@H]1/C=C/O[C@@]2(C)Oc3c(C)c(O)c4c(O)c(c(/C=N/N5CCN(C)CC5)c(O)c4c3C2=O)NC(=O)/C(C)=C\C=C\[C@H](C)[C@H](O)[C@@H](C)[C@@H](O)[C@@H](C)[C@H](OC(C)=O)[C@@H]1C [RIFAMPIN] |  |  |  |  |  | 0.125 (≈ 0.152 µM) | 
